Source: ChEMBL document CHEMBL4033788, “Novel Ligustrazine-Based Analogs of Piperlongumine Potently Suppress Proliferation and Metastasis of Colorectal Cancer Cells in Vitro and in Vivo” (J Med Chem, 2018)
≈ marks a conversion by molar mass, not a printed value. Calls of active or inactive are those of the source. The calls are words filed in the database; no cut-off is given here.

Tests used:
[1] = Stability of compound in intestinal fluid at pH 6.8 at 1 uM after 4 hrs by LC-MS/MS analysis
[2] = Aqueous solubility of compound by HPLC analysis; format: physicochemical; settings: water
Procedure, shortened: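 Compound shaken in pure water or 50 mM phosphate buffer pH 7.4 at 20 °C, then centrifuged. Supernatant assayed by C18 HPLC (acetonitrile–water 60/40, 1.0 mL/min, 254 nm). Triplicate.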

[3] = test system: A549; assay: Antiproliferative activity against human A549 cells after 72 hrs by MTT assay; format: functional, cell-based; settings: A549, 72 h
[4] = test system: HCT-116; assay: Antiproliferative activity against human HCT116 cells at […] after 72 hrs by MTT assay relative to control; format: functional; settings: HCT-116, 72 h
[5] = test system: HCT-116; assay: Antiproliferative activity against human HCT116 cells at […] pretreated with GSH for 1 hr measured after 72 hrs by MTT assay relative to control; format: functional
[6] = test system: Mus musculus; assay: Acute toxicity in ICR mouse assessed as mortality at 400 mg/kg, ip administered for 14 days; format: organism-based; settings: in vivo, 336 h
[7] = Acute toxicity in ip dosed ICR mouse assessed as mortality after 14 days; format: organism-based; settings: in vivo
[8] = Acute toxicity in ICR mouse assessed as survival rate at 150 mg/kg, ip administered for 14 days relative to control; format: organism-based; settings: in vivo
[9] = Acute toxicity in ICR mouse assessed as survival rate at 100 mg/kg, ip administered for 14 days relative to control; format: organism-based; settings: in vivo
[10] = test system: Mus musculus; assay: Hepatotoxicity in BALB/c nude mouse xenografted with human HCT116 cells at 2.5 to 5 mg/kg, ip administered for 21 consecutive days; format: toxicity, organism-based; settings: in vivo
Procedure, shortened: (§1)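 Male BALB/c nude mice (3−5 weeks) inoculated sc with 1 × 10^7 HCT-116 cells; at tumour volume about 75 mm3 randomized (n = 8 per group) and dosed ip daily at 2.5 or 5 mg/kg for 21 consecutive days. Body weights monitored; liver, kidney, lung and heart inspected for size and morphology at sacrifice.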

[11] = test system: Mus musculus; assay: Toxicity in BALB/c nude mouse xenografted with human HCT116 cells assessed as abnormality in lung at 2.5 to 5 mg/kg, ip administered for 21 consecutive days; format: organism-based; settings: in vivo; procedure, shortened: as §1
[12] = test system: HCT-116; assay: Inhibition of IL-1beta-mediated adhesion of human rhodamine 123-labeled HCT116 cells to HUVEC after 1 hr by fluoresence assay; format: functional, cell-based
Procedure, shortened: (§2)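 HUVEC monolayers pretreated with or without IL-1β (1 ng/mL) for 4 h, then washed. Rhodamine 123-labeled HCT-116 cells added with vehicle or test agent (2, 10, 50 nM) at 37 °C for 1 h. Non-adherent cells washed off; percent adhered cells determined by fluorescence microscopy. Three separate experiments.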

[13] = test system: HCT-116; assay: Inhibition of TGF-beta1-induced increase in expression levels of MMP-9 protein in human HCT116 cells after 48 hrs by Western blot analysis; format: functional, cell-based
Procedure, shortened: (§3)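 HCT-116 cells treated with or without TGF-β1 (10 ng/mL) for 48 h, with or without test agent. Lysates (20 μg/lane) run on 7.5% SDS-PAGE and transferred to PVDF. Probed for p-Akt (Ser473), Akt, p-GSK-3β (S9), GSK-3β, E-cadherin, MMP-9 and β-actin, detected by ECL. Densitometry relative to β-actin or total protein. Three independent experiments.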

[14] = test system: HCT-116; assay: Inhibition of TGF-beta1-induced increase in expression levels of snail protein in human HCT116 cells after 48 hrs by Western blot analysis; format: functional, cell-based
Procedure, shortened: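 HCT-116 cells (1 × 10^6/well, plated overnight) were exposed to TGF-β1 (10 ng/mL) for 48 h, with or without test compound; vehicle was 0.1% DMSO. Lysates (20 μg/lane) were run on 7.5% SDS-PAGE and blotted to PVDF, with primary antibody overnight at 4 °C and HRP/ECL detection. Band densities were normalised to β-actin across three independent experiments.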

[15] = target: Glycogen synthase kinase-3 beta (Homo sapiens) (UniProt P49841); assay: Inhibition of TGF-beta1-induced GSK-3beta phosphorylation in human HCT116 cells after 48 hrs by Western blot analysis; format: cell-based; procedure, shortened: as §3
Chain of Glycogen synthase kinase-3 beta (Homo sapiens) (P49841 whole entry, looked up): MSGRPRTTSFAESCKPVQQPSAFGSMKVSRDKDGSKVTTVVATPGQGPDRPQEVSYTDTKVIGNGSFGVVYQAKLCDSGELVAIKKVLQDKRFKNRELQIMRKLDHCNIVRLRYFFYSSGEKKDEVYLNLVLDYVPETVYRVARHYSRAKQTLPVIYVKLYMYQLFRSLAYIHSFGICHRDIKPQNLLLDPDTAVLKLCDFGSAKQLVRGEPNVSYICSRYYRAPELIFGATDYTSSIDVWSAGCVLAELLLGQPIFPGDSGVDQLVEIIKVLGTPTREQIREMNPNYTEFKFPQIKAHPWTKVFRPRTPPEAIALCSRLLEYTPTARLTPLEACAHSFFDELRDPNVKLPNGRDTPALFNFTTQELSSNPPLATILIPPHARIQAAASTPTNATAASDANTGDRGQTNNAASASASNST

[16] = test system: HCT-116; assay: Induction of ROS accumulation in human HCT116 cells up to 3 hrs in presence of GSH by DCFH-DA staining-based fluorescence microscopic analysis; format: functional, cell-based
[17] = test system: HCT-116; assay: Antitumor activity against human HCT116 cells xenografted in BALB/c nude mouse assessed as reduction in tumor size at 2.5 to 5 mg/kg, ip administered daily for 21 consecutive days; format: functional, organism-based
Procedure, shortened: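 Male BALB/c nude mice, 3–5 weeks old, inoculated subcutaneously with 1 × 10^7 HCT-116 cells. At about 75 mm³ tumor volume, randomized (n = 8/group) and dosed intraperitoneally daily. Volume by caliper as d² × D/2. At the end, tumors excised and weighed; inhibition = (Wcontrol − Wtreated)/Wcontrol × 100%.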

[18] = test system: U-87 MG; assay: Antiproliferative activity against human U87MG cells after 72 hrs in presence of ligustrazine by MTT assay; format: functional, cell-based, U-87MG ATCC
Procedure, shortened: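 Cells grown in RPMI 1640 with 10% FBS in 96-well plates overnight, then exposed to test agents in triplicate for 72 h. MTT (5 mg/mL stock) added for the last 4 h, formazan dissolved in DMSO, absorbance read at 570 nm. Inhibition = (1 − OD treated/OD control) × 100%.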

[19] = test system: HCT-116; assay: Antiproliferative activity against human HCT116 cells at 8 uM after 72 hrs by MTT assay; format: functional, cell-based
Procedure, shortened: (§4)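 HCT-116 cells pretreated with or without GSH (10 mM) for 1 h, washed, then treated for 72 h. Viability measured by MTT and inhibitory rates calculated. Mean ± SD of three independent experiments.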

[20] = test system: HCT-116; assay: Antiproliferative activity against human HCT116 cells at 8 uM pretreated with GSH for 1 hr measured after 72 hrs by MTT assay; format: functional, cell-based; procedure, shortened: as §4
[21] = test system: HCT-116; assay: Inhibition of IL-1beta-mediated adhesion of human rhodamine 123-labeled HCT116 cells to HUVEC at 50 nM after 1 hr by fluoresence assay; format: functional, cell-based; procedure, shortened: as §2
[22] = test system: Mus musculus; assay: Toxicity in BALB/c nude mouse xenografted with human HCT116 cells assessed as mortality at 4 mg/kg, ip administered thrice a week for 6 consecutive weeks; format: organism-based; settings: in vivo
Procedure, shortened: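 Lung metastasis model: HCT-116 cells in serum-free medium injected into tail vein of BALB/c nude mice, then randomized and given vehicle or compound ip (1, 2 or 4 mg/kg) three times a week. Body weight recorded weekly, survival monitored (n = 6); mice sacrificed after 40 days and lungs examined by H&E histology.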

Question: Which Stability [1] does the source give for `Cc1nc(C)c(/C=C/C(=O)N2CCC=C(Cl)C2=O)nc1C` here?
Answer: Stable

Question: What about the solubility [2] of the same molecule?
Answer: 22.8 µg/mL (≈ 74.7 µM)

Question: What about the IC50 [3] of the same molecule?
Answer: 2210 nM

Question: And the inhibition at […] [4]?
Answer: 82.9%

Question: What about the inhibition at […] [5] of the same molecule?
Answer: 36.1%

Question: What about the Activity [6] of the same molecule?
Answer: Toxic

Question: What about the LD50 at 336 h [7] of the same molecule?
Answer: 148 mg/kg

Question: And the survival at 336 h [8]?
Answer: 40%

Question: What about the survival at 336 h [9] of the same molecule?
Answer: 80%

Question: And the Activity [10]?
Answer: Non-Toxic

Question: And the Activity [11]?
Answer: Non-Toxic

Question: What about the inhibition [12] of the same molecule?
Answer: Dose-dependent effect

Question: And the inhibition [13]?
Answer: Dose-dependent effect

Question: And the inhibition [14]?
Answer: Dose-dependent effect

Question: And the inhibition [15]?
Answer: Dose-dependent effect

Question: And the Activity [16]?
Answer: inactive

Question: What about the Activity [17] of the same molecule?
Answer: Active

Question: With `COc1cc(/C=C/C(=O)N2CCC=CC2=O)cc(OC)c1OC` [PIPLARTINE] as the molecule, how does the IC50 [18] read?
Answer: 16.1 µM

Question: And the Activity [19]?
Answer: Active

Question: What about the Activity [20] of the same molecule?
Answer: inactive

Question: What about the inhibition [21] of the same molecule?
Answer: Active

Question: And the Activity [22]?
Answer: Non-Toxic
